# Data reported in ChEMBL document CHEMBL1126933, “Syntheses and biological activities of potent potassium channel openers derived from (+/-)-2-oxo-1-pyridin-3-yl-cyclohexanecarbothioic acid methylamide: new potassium channel openers” (1993).
# Organism: Rattus norvegicus
# Assay: In vitro relaxation of de-endothelialized rat aortic strips toned with 20 mM KCl
# Type: functional
# Details: Aorta
# Summary of the method: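 Rat aortic rings cut into transverse strips, endothelium removed by gentle rubbing. Strips held in Krebs bicarbonate buffer at 37 °C, gassed with 95% O2/5% CO2, isometric tension recorded. Equilibrated 90 min at 2 g resting tension, then contracted with 20 mmol KCl. At maximal contraction, relaxation measured by cumulative concentration-response, each next concentration added once the previous one reached maximal effect.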
row,IC90 [nM],SMILES
1,400,CNC(=S)[C@@]1(c2cccnc2)CCCC[S+]1[O-] (some centres undefined)
2,100,C/N=C(/S)[C@@]1(c2cccnc2)CCCC[C@@H]1CCOC(=O)c1ccc(F)cc1
3,8000,C/N=C(/S)C1(c2cccnc2)CCCC/C1=C\C=O (centres undefined)
4,10,C/N=C(/S)[C@@]1(c2cccnc2)CCCC[C@@H]1CCNS(=O)(=O)c1ccc(F)c(F)c1
5,100,C/N=C(/S)C1(c2cccnc2)CCCC/C1=C\COc1ccc([N+](=O)[O-])cc1 (centres undefined)
6,10000,C/N=C(/S)C1(c2cccnc2)CCCC/C1=C\C#N (centres undefined)
7,100,C/N=C(/S)C1(c2cccnc2)CCCC/C1=C\C=N\OCc1ccc(F)cc1 (centres undefined)
8,100,C/N=C(/S)[C@@]1(c2cccnc2)CCCC[C@@H]1C/C=C/c1ccccc1
9,300,C/N=C(/S)[C@@]1(c2cccnc2)CCCC[C@@H]1CCNC(=O)Cc1ccccc1
10,30,C/N=C(/S)[C@@]1(c2cccnc2)CCCC[C@@H]1CCOC(C)=O
11,65,C/N=C(/S)C1(c2cccnc2)CCCC/C1=C\COc1ccccc1 (centres undefined)
12,10000,C/N=C(/S)[C@@]1(c2cccnc2)CCCC[C@@H]1CCN
13,10,C/N=C(/S)[C@@]1(c2cccnc2)CCCC[C@@H]1C/C=C/c1ccc(F)cc1
14,130,C/N=C(/S)[C@@]1(c2cccnc2)CCCC[C@@H]1CCNC(C)=O
15,30,C/N=C(/NCC[C@H]1CCCC[C@@]1(/C(S)=N\C)c1cccnc1)NS(C)(=O)=O
16,170,C/N=C(/S)[C@@]1(c2cccnc2)CCCC[C@@H]1CCNS(C)(=O)=O
17,300,CNC(=S)[C@@]1(c2cccnc2)CCCC[C@@H]1CCNS(=O)(=O)c1ccc(OC)cc1
18,7,C/N=C(/S)[C@@]1(c2cccnc2)CCCC[C@@H]1CCNS(=O)(=O)c1ccc(F)cc1
19,3,C/N=C(/S)[C@@]1(c2cccnc2)CCCC[C@@H]1CCNS(=O)(=O)c1cccnc1
20,3,C/N=C(/S)[C@@]1(c2cccnc2)CCCC[C@@H]1CCNc1ccccc1

row,IC90 [nM],SMILES
1,300,C/N=C(/S)C1(c2cccnc2)CCCC/C1=C\COc1ccc(O)cc1 (centres undefined)
2,800,C/N=C(/S)C1(c2cccnc2)CCCCC1=O (centres undefined)
3,3,C/N=C(/S)C1(c2cccnc2)CCCC/C1=C\CSc1ccccc1 (centres undefined)
4,500,C/N=C(/S)[C@@]1(c2cccnc2)CCCC[C@@H]1CCNC(=O)c1ccc(F)cc1
5,100,C/N=C(/S)[C@@]1(c2cccnc2)CCCC[C@@H]1CCN1C(=O)COCC1=O
6,10000,C/N=C(/S)C1(c2cccnc2)CCCC/C1=C\CO (centres undefined)
7,300,C/N=C(/S)[C@@]1(c2cccnc2)CCCC[C@@H]1CCNS(=O)(=O)c1ccc([N+](=O)[O-])cc1
8,1700,C/N=C(/S)[C@@]1(c2cccnc2)CCCC[C@@H]1CCO
9,30,C/N=C(/S)[C@@]1(c2cccnc2)CCCC[C@@H]1C/C=N/OCc1ccccc1
10,30,C/N=C(/S)[C@@]1(c2cccnc2)CCCC[C@@H]1CCNS(=O)(=O)c1ccc(Cl)cc1
11,0.3,C/N=C(/S)[C@@]1(c2cccnc2)CCCC[C@@H]1CCNS(=O)(=O)c1ccccc1
12,300,C/N=C(/NCC[C@H]1CCCC[C@@]1(/C(S)=N\C)c1cccnc1)NS(=O)(=O)c1ccccc1
13,300,C/N=C(/S)[C@@]1(c2cccnc2)CCCC[C@@H]1CCNC(=O)C(C)C
14,3000,C/N=C(/S)C1(c2cccnc2)CCCC/C1=C\C=N\OCC(O)CO (centres undefined)
15,30,C/N=C(/S)[C@@]1(c2cccnc2)CCCC[C@@H]1CCOC(=O)c1ccccc1
16,300,C/N=C(/S)[C@@]1(c2cccnc2)CCCC[C@@H]1CCNC(=O)c1ccccc1
17,300,CNC(=S)[C@@]1(c2cccnc2)CCCC[C@@H]1CC(=O)OC
18,1,C/N=C(/S)[C@@]1(c2cccnc2)CCCC[C@@H]1CCNS(=O)(=O)c1cccs1
19,300,C/N=C(/S)[C@@]1(c2cccnc2)CCCC[C@@H]1CC#N
